Test results: ChEMBL document CHEMBL1165950, “Design and synthesis of new potent anticancer pyrazoles with high FLT3 kinase inhibitory selectivity” (Bioorg Med Chem, 2010)

Columns and labels:
Type in all cases: functional
[1] = tested on: SN12C; assay: Cytotoxicity against human SN12C cells assessed as cell growth at 10 uM after 48 hrs by sulforhodamine B assay; details: read-out: Activity
[2] = tested on: DU-145; assay: Cytotoxicity against human DU145 cells assessed as cell growth at 100 nM after 48 hrs by sulforhodamine B assay; details: DU-145, 48 h, read-out: Activity
[3] = tested on: MDA-MB-468; assay: Cytotoxicity against human MDA-MB-468 cells assessed as cell growth at 100 nM after 48 hrs by sulforhodamine B assay; details: MDA-MB-468, 48 h, read-out: Activity
[4] = tested on: Malme-3M; assay: Cytotoxicity against human MALME-3M cells assessed as cell growth at 10 uM after 48 hrs by sulforhodamine B assay; details: read-out: Activity
[5] = tested on: PC-3; assay: Cytotoxicity against human PC3 cells assessed as cell growth at 0.01 uM after 48 hrs by sulforhodamine B assay; details: PC-3, 48 h, read-out: Activity
[6] = Cytotoxicity against human Hs 578T cells assessed as cell growth at 100 nM after 48 hrs by sulforhodamine B assay; details: read-out: Activity
[7] = tested on: HCT-116; assay: Cytotoxicity against human HCT116 cells assessed as cell growth at 10 uM after 48 hrs by sulforhodamine B assay; details: HCT-116, 48 h, read-out: Activity
[8] = tested on: SNB-75; assay: Cytotoxicity against human SNB75 cells assessed as cell growth at 10 uM after 48 hrs by sulforhodamine B assay; details: SNB-75, 48 h, read-out: Activity
[9] = tested on: ACHN; assay: Cytotoxicity against human ACHN cells assessed as cell growth at 100 nM after 48 hrs by sulforhodamine B assay; details: read-out: Activity
Method in brief: (§1)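 NCI-60 five-dose screen. Cells were grown in RPMI 1640 with 5% FBS and 2 mM L-glutamine, plated at 5000–40,000 cells/well and preincubated for 24 h. Time-zero plates were TCA-fixed. DMSO-solubilized drug was added at five concentrations (10-fold or ½-log serial dilutions) for 48 h at 37 °C, 5% CO2. Cells were TCA-fixed, stained with 0.4% SRB and read at 515 nm. Percent growth used time-zero, control and test absorbances.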

[10] = tested on: LOX IMVI; assay: Growth inhibition of human LOXIMVI cells after 48 hrs by sulforhodamine B assay
Method in brief: (§2)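 NCI 60-cell screen, five-dose mode. Cells grown in RPMI 1640 with 5% FBS and 2 mM L-glutamine and plated at 5000-40,000 cells/well according to doubling time. After 24 h preincubation, a Tz plate was TCA-fixed. Five concentrations (10-fold or 1/2 log dilutions) were applied for 48 h at 37 °C. SRB staining read at 515 nm. IC50 taken from [(Ti-Tz)/(C-Tz)]×100 = 50.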

[11] = tested on: MDA-MB-468; assay: Cytotoxicity against human MDA-MB-468 cells assessed as cell growth at 0.01 uM after 48 hrs by sulforhodamine B assay; details: MDA-MB-468, 48 h, read-out: Activity
[12] = tested on: BT-549; assay: Cytotoxicity against human BT549 cells assessed as cell growth at 0.01 uM after 48 hrs by sulforhodamine B assay; details: BT-549, 48 h, read-out: Activity; method in brief: as §1
[13] = tested on: HOP-92; assay: Cytotoxicity against human HOP92 cells assessed as cell growth at 0.001 uM after 48 hrs by sulforhodamine B assay; details: HOP-92, 48 h, read-out: Activity
[14] = tested on: 786-0; assay: Cytotoxicity against human 786-0 cells assessed as cell growth at 1 uM after 48 hrs by sulforhodamine B assay; details: 786-0, 48 h, read-out: Activity; method in brief: as §1
[15] = tested on: TK-10; assay: Cytotoxicity against human TK10 cells assessed as cell growth at 0.01 uM after 48 hrs by sulforhodamine B assay; details: TK-10, 48 h, read-out: Activity
[16] = tested on: MCF7; assay: Cytotoxicity against human MCF7 cells assessed as cell growth at 0.01 uM after 48 hrs by sulforhodamine B assay; details: MCF7, 48 h, read-out: Activity
[17] = tested on: IGROV-1; assay: Cytotoxicity against human IGROV1 cells assessed as cell growth at 10 uM; details: read-out: Activity
Method in brief: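 Single-dose NCI-60 screen at 10 µM. Cells were grown in RPMI 1640 with 5% FBS and 2 mM L-glutamine, then treated for 48 h at 37 °C. Protein was measured by SRB staining with absorbance at 515 nm. Percentage growth was recorded, and inhibition percentage was calculated as 100 minus growth percentage.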

[18] = tested on: MDA-MB-231; assay: Cytotoxicity against human MDA-MB-231 cells assessed as cell growth at 10 uM after 48 hrs by sulforhodamine B assay; details: MDA-MB-231, 48 h, read-out: Activity
[19] = tested on: NCI-H460; assay: Cytotoxicity against human NCI-H460 cells assessed as cell growth at 0.001 uM after 48 hrs by sulforhodamine B assay; details: NCI-H460, 48 h, read-out: Activity
[20] = tested on: 786-0; assay: Cytotoxicity against human 786-0 cells assessed as cell growth at 0.001 uM after 48 hrs by sulforhodamine B assay; details: 786-0, 48 h, read-out: Activity; method in brief: as §1
[21] = tested on: SF-268; assay: Cytotoxicity against human SF268 cells assessed as cell growth at 0.01 uM after 48 hrs by sulforhodamine B assay; details: SF-268, 48 h, read-out: Activity
[22] = tested on: NCI-H322M; assay: Growth inhibition of human NCI-H322M cells after 48 hrs by sulforhodamine B assay; method in brief: as §2
[23] = tested on: SF-539; assay: Cytotoxicity against human SF539 cells assessed as cell growth at 0.01 uM after 48 hrs by sulforhodamine B assay; details: SF-539, 48 h, read-out: Activity
[24] = tested on: HCC 2998; assay: Cytotoxicity against human HCC2998 cells assessed as cell growth at 0.001 uM after 48 hrs by sulforhodamine B assay; details: HCC 2998, 48 h, read-out: Activity
[25] = tested on: CCRF-CEM; assay: Cytotoxicity against human CCRF-CEM cells assessed as cell growth at 100 nM after 48 hrs by sulforhodamine B assay; details: read-out: Activity; method in brief: as §1
[26] = tested on: HOP-62; assay: Cytotoxicity against human HOP62 cells assessed as cell growth at 100 nM after 48 hrs by sulforhodamine B assay; details: HOP-62, 48 h, read-out: Activity
[27] = tested on: A549; assay: Cytotoxicity against human A549 cells assessed as cell growth at 10 uM after 48 hrs by sulforhodamine B assay; details: A549, 48 h, read-out: Activity; method in brief: as §1
[28] = tested on: NCI-H522; assay: Growth inhibition of human NCI-H522 cells after 48 hrs by sulforhodamine B assay; details: NCI-H522, 48 h; method in brief: as §2
[29] = tested on: HCT-116; assay: Cytotoxicity against human HCT116 cells assessed as cell growth at 1 uM after 48 hrs by sulforhodamine B assay; details: HCT-116, 48 h, read-out: Activity
[30] = tested on: OVCAR-8; assay: Growth inhibition of human OVCAR8 cells after 48 hrs by sulforhodamine B assay; details: OVCAR-8, 48 h; method in brief: as §2
[31] = tested on: NCI-H522; assay: Cytotoxicity against human NCI-H522 cells assessed as cell growth at 0.001 uM after 48 hrs by sulforhodamine B assay; details: NCI-H522, 48 h, read-out: Activity
[32] = tested on: BT-549; assay: Cytotoxicity against human BT549 cells assessed as cell growth at 1 uM after 48 hrs by sulforhodamine B assay; details: BT-549, 48 h, read-out: Activity; method in brief: as §1
[33] = read-out: LC50 (the source's name)

COc1cc(C)cc(-c2c(-c3ccnc(-c4ccc(C(C)=O)cc4)c3)cnn2CC#N)c1
growth at 10 µM [1]: 34%
growth at 0.1 µM [2]: 89%
growth at 0.1 µM [3]: 68%
growth at 10 µM [4]: 43%
growth at 0.01 µM [5]: 88%
growth at 0.1 µM [6]: 71%
growth at 10 µM [7]: -17%
growth at 10 µM [8]: 1%
growth at 0.1 µM [9]: 90%
GI50 [10]: 3.39 µM
TGI [10]: > 100 µM
CC50 [10, 33]: > 100 µM
growth at 0.01 µM [11]: 84%
growth at 0.01 µM [12]: 86%
growth at 0.001 µM [13]: 84%
growth at 1 µM [14]: 10%
growth at 0.01 µM [15]: 100%
growth at 0.01 µM [16]: 92%
growth at 10 µM [17]: 98.5%
growth at 10 µM [18]: 26%
growth at 0.001 µM [19]: 104%
growth at 0.001 µM [20]: 102%
growth at 0.01 µM [21]: 96%
GI50 [22]: > 100 µM
TGI [22]: > 100 µM
CC50 [22, 33]: > 100 µM
growth at 0.01 µM [23]: 98%
growth at 0.001 µM [24]: 95%
growth at 0.1 µM [25]: 84%
growth at 0.1 µM [26]: 84%
growth at 10 µM [27]: 30%
GI50 [28]: 1.93 µM
TGI [28]: 6.96 µM
CC50 [28, 33]: > 100 µM
growth at 1 µM [29]: -27%
GI50 [30]: 2.86 µM
TGI [30]: > 100 µM
CC50 [30, 33]: > 100 µM
growth at 0.001 µM [31]: 86%
growth at 1 µM [32]: 17%
